Screening data as filed in PubChem.
Only some compounds are listed: those with a hit (about 1.5% of all), similar ones and a draw of the others.
M4 PAM = positive allosteric modulators of human muscarinic M4 receptor | P08173 | CHO-K1 hM4/Gqi5, Fluo-8 calcium fluorescence, ACh EC20; 0% = ACh EC20, 100% = maximal ACh | activation, % at 3 µM | hit rate 0.4% among 360,000 | AID 624126;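 active = activation above its plate's cutoff, the mean activation of sample wells plus 3 SD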
V1R ag counter = activates human V1a receptor in oxytocin agonist counter-screen; CHO-V1R cells, Fluo-8 calcium fluorescence, agonist mode; 0% DMSO, 100% 3 nM vasopressin; AID 2797; activation, % at 3 µM; P37288; hit rate 0.25% among 320,000;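 active = activation above the mean activation of all tested compounds plus 3 SD, per screening run, cut at about 20% in these data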;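 note: signal is peak over basal fluorescence ratio across a 100 second FLIPR read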
OXTR potentiator = human OXTR potentiation | hit rate 0.061% among 320,000 | AID 2445 | activation, % at 3 µM | CHO-OTR cells, Fluo-8 calcium fluorescence, potentiator mode; 0% = oxytocin EC15, 100% = EC100 | P30559;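 active = activation above that plate's cutoff, the mean activation of tested compounds plus 3 SD, cut at about 6.6% in these data, passing the limit was not always enough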
Target sequence (P30559 whole entry, looked up): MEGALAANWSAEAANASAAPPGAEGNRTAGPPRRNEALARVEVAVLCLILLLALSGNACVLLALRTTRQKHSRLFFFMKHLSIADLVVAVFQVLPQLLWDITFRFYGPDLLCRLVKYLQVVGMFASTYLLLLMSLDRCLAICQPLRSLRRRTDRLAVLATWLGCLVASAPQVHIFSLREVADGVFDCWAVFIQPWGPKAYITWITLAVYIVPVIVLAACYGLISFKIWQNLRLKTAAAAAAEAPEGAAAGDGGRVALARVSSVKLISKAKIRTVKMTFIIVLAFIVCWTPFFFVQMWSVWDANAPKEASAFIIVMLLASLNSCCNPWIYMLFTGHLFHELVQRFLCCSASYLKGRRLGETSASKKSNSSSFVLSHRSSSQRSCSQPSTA
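Dosing: Single dose, 3.0 µM nominal final compound concentration | Material: Human OTR in CHO cells | Technique: Kinetic Fluo-8 calcium fluorescence | Benchmarks: EC15 oxytocin alone as 0%, 75 nM oxytocin as 100% | Probe or stimulus: Oxytocin at about EC15, sub-maximal agonist stimulus | Incubation: Compound 6 min at room temperature before oxytocin, 100 s read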
CHRM4 agonist = CHRM4 agonism in calcium assay; AID 624127; P08173; hit rate 0.14% among 360,000; CHO-K1 hM4/Gqi5, Fluo-8 calcium fluorescence; vehicle 0%, full acetylcholine response 100%; activation, % at 3 µM;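 active = activation above the run mean over all test wells plus 3 SD, cut at about 32% in these data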;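 note: peak over basal fluorescence ratio per well then scaled between controls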
M4 antag = antagonists of human muscarinic M4 receptor (CHRM4). P08173. CHO-hM4 cells, ACh EC80, Fluo-8 calcium fluorescence. inhibition, % at 3 µM. hit rate 0.73% among 360,000;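 active = inhibition above its plate's cutoff, the mean inhibition of sample wells plus 3 SD, cut at about 27% in these data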
OXTR ag = human OXTR agonism. P30559. CHO-OTR cells, Fluo-8 calcium fluorescence; normalized: DMSO 0%, oxytocin 100%. hit rate 0.32% among 320,000. activation, % at 3 µM;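 active = activation above the mean of all tested compounds plus 3 SD, cutoff set per screening run, cut at about 20% in these data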;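 note: peak over basal fluorescence ratio from a 100 s FLIPR kinetic read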
Of the large screens only hits and unclear results are named; the others gave an inactive call; ! = not active in a repeat.

C1=C(c2ccc(-c3ccccc3)cc2)Nc2ncnn2C1c1ccco1 (stereo unspecified)	CHRM4 agonist 62, M4 antag 27 (no result: V1R ag counter, OXTR potentiator, OXTR ag)
Cc1ccc(C2(C)NC(=O)N(CC(=O)N3c4ccccc4NC(=O)CC3C)C2=O)cc1 (stereo unspecified)	none
CCOC(=O)Nc1ccc2c(c1)N(C(=O)CN(CC)CC)c1ccccc1CC2	M4 antag 32 (no result: V1R ag counter, OXTR potentiator, OXTR ag)
COc1ccccc1C(C)NCC(=O)NCc1ccc(C)cc1 (stereo unspecified)	none
Cc1cn(CC(=O)NCCCN2CCCC2=O)c(=O)[nH]c1=O	none (no result: V1R ag counter, OXTR potentiator, OXTR ag)
COC(=O)[C@]1(C)CCC[C@@]2(C)C3CC[C@]4(OC(C)=O)C[C@@]3(CCC21)CC4=O (stereo partly specified)	none
CCCOc1ccc(C(=O)NNC(=S)NC(=O)c2ccccc2)cc1	V1R ag counter 115, CHRM4 agonist 136, M4 antag 27, OXTR ag 101
CC(=O)Nc1cc(-c2cccc(F)c2)cn2c(-c3ccccc3)cnc12	none (no result: V1R ag counter, OXTR potentiator, OXTR ag)
Cc1ccc(-c2nn(CCC(=O)O)cc2/C=C\C(=O)c2ccc(Br)cc2)cc1	M4 PAM 19
COCCNC(=O)C1C(=O)Nc2ccccc2C(=O)N1Cc1ccccc1 (stereo unspecified)	none (no result: V1R ag counter, OXTR potentiator, OXTR ag)
CC(c1ccccc1C(O)(c1ccccc1)c1ccccc1)N(C)C (stereo unspecified)	V1R ag counter 48, OXTR ag 43
CCC1CCCCN1CCCNC(=O)CSc1nc2nc(C)c(Cc3ccccc3)c(C)n2n1 (stereo unspecified)	none
Fc1ccc(C2=CC(c3ccc(Br)o3)n3ncnc3N2)cc1 (stereo unspecified)	V1R ag counter 34, OXTR ag 51
COC(=O)C1(C)CCCC2(C)C3CCC(C(C)C)C(CO)C3C(CO)CC12 (stereo unspecified)	M4 antag 29 (no result: V1R ag counter, OXTR potentiator, OXTR ag)
CC(=O)Oc1ccc2c(c1)Oc1cc(OC(C)=O)ccc1C21OC(=O)c2ccccc21	V1R ag counter active, CHRM4 agonist 865.5, M4 antag 101.5, OXTR ag 937.8
COc1cccc2c1C(=O)c1c(O)c3c(c(O)c1C2=O)C[C@](O)(C(C)=O)C[C@H]3O[C@@H]1C[C@@H](N)[C@@H](O)[C@@H](C)O1	V1R ag counter 21.2
COC(=O)c1cc(-c2ccc(Cl)cc2)n[nH]1	none
COc1ccccc1C(=O)C1CCCN(C(=O)Nc2ccccc2F)C1 (stereo unspecified)	none
Oc1ccccc1-c1cc(C(F)(F)C(F)F)[nH]n1	none
Cc1cccc(OC(=O)n2c(=S)oc3cc(Cl)ccc32)c1	M4 PAM 30
CC[C@]12c3[nH]c4cc(-c5ccco5)ccc4c3CCN1C(=O)[C@@H](CC(=O)NCCN1CCOCC1)C[C@@H]2C(=O)N1CCN(C(=O)C2CC2)CC1	none (no result: V1R ag counter, OXTR potentiator, OXTR ag)
COc1ccc(CNCCC(c2ccc(OC)cc2)c2ccccc2OC)cc1 (stereo unspecified)	none
c1ccc2c(c1)ccc1[nH]c3c(c12)CCCC3	none (no result: V1R ag counter, OXTR potentiator, OXTR ag)
CC(C)OC(=O)Nc1ccc2c(c1)N(C(=O)N1CCN(C)CC1)c1ccccc1CC2	M4 antag 28
CN(CC(=O)Nc1cccc(F)c1)C(=O)c1ccccc1-n1cnnn1	none (no result: V1R ag counter, OXTR potentiator, OXTR ag)
CCCNC(=O)C1(C)CCN(C(=O)c2cccc(C#N)c2)C1 (stereo unspecified)	none (no result: V1R ag counter, OXTR potentiator, OXTR ag)
CCNc1c2c3c(cccc3n(C)c1=O)C(=O)c1ccccc1-2	V1R ag counter 181, OXTR ag 140 (no result: M4 PAM, CHRM4 agonist, M4 antag)
O=C(O)C[C@@H](CNC(=O)COc1ccc2ccc(=O)oc2c1)c1ccc(Cl)cc1	none
O=C1NC[C@H](Cc2ccccc2)N(C[C@@H]2CCCN2C[C@H](Cc2ccc(O)cc2)N2C[C@H](Cc3ccccc3)N(CCc3ccccc3)C(=O)C2=O)C1=O	none (no result: V1R ag counter, OXTR potentiator, OXTR ag)
CCCCC/C=C\C/C=C\C/C=C\C/C=C\CCCC(=O)O	OXTR potentiator 9.6 (no result: M4 PAM, CHRM4 agonist, M4 antag)
CN(C)c1ccc(-c2csc(C(O)c3ccc(F)cc3)n2)cc1 (stereo unspecified)	CHRM4 agonist 60 (no result: V1R ag counter, OXTR potentiator, OXTR ag)
COc1cccc(NC(=O)CN(C)C(C)C(=O)NC(C)c2ccc(Cl)cc2Cl)c1 (stereo unspecified)	none (no result: V1R ag counter, OXTR potentiator, OXTR ag)
CCn1c(C)nc2cc(C(=O)NNC(=O)CN(C)S(=O)(=O)c3ccc(NC(C)=O)cc3)ccc21	none
Brc1ccc(CNCc2cccs2)cc1	none
COc1ccc(-c2csc(C(O)c3ccc(F)cc3)n2)cc1 (stereo unspecified)	CHRM4 agonist 47 (no result: V1R ag counter, OXTR potentiator, OXTR ag)
COc1ccc(NC(=O)/C(C#N)=C\c2ccc(N3CCOCC3)o2)cc1	V1R ag counter 117, CHRM4 agonist 37, OXTR ag 70
Cc1ccc(Cn2c(=N)n(CC(O)COc3ccccc3)c3ccccc32)cc1 (stereo unspecified)	V1R ag counter 28, OXTR ag 28
Cn1c(=O)c(NCCc2ccccc2)c2c3c(cccc31)C(=O)c1ccccc1-2	V1R ag counter 279, CHRM4 agonist 151, M4 antag 76, OXTR ag 213
CC(=O)Oc1c(S(=O)(=O)c2ccc(C)cc2)c(C)nn1C(C)(C)C	none
